Data: ChEMBL document CHEMBL3576866, “Discovery of a Cyclic Boronic Acid β-Lactamase Inhibitor (RPX7009) with Utility vs Class A Serine Carbapenemases” (J Med Chem, 2015)

Tests used:
Klebsiella pneumoniae [1] = assay: Inhibition of Klebsiella pneumoniae KP1087 SHV-11 assessed as biapenem MIC at 4 ug/ml by broth microdilution method
Outline: (§1)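 CLSI broth microdilution (M07-A9) against clinical K. pneumoniae strain KP1087 (KPC-2, CTX-M-15, SHV-11, TEM-1); carbapenem MIC (μg/mL) read with the inhibitor held at a fixed 4 μg/mL, alongside carbapenem alone.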

Klebsiella oxytoca [2] = assay: Inhibition of Klebsiella oxytoca KX1017 SHV-30 assessed as meropenem MIC at 4 ug/ml by broth microdilution method
Klebsiella pneumoniae [3] = assay: Inhibition of Klebsiella pneumoniae KP1087 SHV-11 assessed as meropenem MIC at 4 ug/ml by broth microdilution method
Outline: (§2)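 CLSI broth microdilution (M07-A9, 2012) MIC of the carbapenem against clinical serine carbapenemase-producing strain, tested alone and with the inhibitor held at a fixed 4 μg/mL.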

Klebsiella pneumoniae [4] = assay: Inhibition of Klebsiella pneumoniae KP1087 CTX-M-15 assessed as meropenem MIC at 4 ug/ml by broth microdilution method; outline: as §2
[5] = molecular target: Beta-lactamase (Klebsiella pneumoniae) (UniProt Q93LQ9); assay: Inhibition of Klebsiella pneumoniae KP1084 KPC-3 assessed as meropenem MIC at 4 ug/ml by broth microdilution method; outline: as §2
Dipeptidyl peptidase 2 = Dipeptidyl peptidase 2 (Homo sapiens, UniProt Q9UHL4); assay: Inhibition of dipeptidyl peptidase 7 (unknown origin) using H-Lys-Pro-AMC as substrate preincubated for 10 mins followed by substrate addition measured for 30 mins by spectrophotometric analysis
Outline: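 DPP7 (commercial) in 50 mM Na-acetate, pH 5.8. Preincubated 10 min at 37 °C with inhibitor at several concentrations, then H-Lys-Pro-AMC (listed at 100 μM) added and fluorescence monitored for 30 min. Activity was relative to a no-treatment control; IC50 is the concentration giving half inhibition.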

[6] = Cmax in rat at 300 mg/kg, iv administered as 0.5 hrs infusion by HPLC-MS method; format: ADME, organism-based; parameters: dose 300 mg/kg, route intravenous; conditions: in vivo
[7] = Half life in rat at 300 mg/kg, iv administered as 0.5 hrs infusion by HPLC-MS method; format: ADME, organism-based; conditions: in vivo
Klebsiella pneumoniae [8] = assay: In vivo inhibition of KPC in Klebsiella pneumoniae KP1074 in Swiss webster neutropenic mouse lung infection model assessed as biapenem deltalog10CFU in lung at 50 mg/kg, ip administered every 2 hrs starting at 2 hrs postinfection measured after 24 hrs; format: functional
Mus musculus = assay: Toxicity in Swiss webster neutropenic mouse lung infection model up to 1000 mg/kg, administered every 2 hrs starting at 2 hrs; format: organism-based; conditions: in vivo
[9] = Cmax in human at 1 g administered as 3 hrs of infusion; format: ADME, organism-based; parameters: dose 1 g; conditions: in vivo, iv
[10] = AUC in human at 1 g administered as 3 hrs of infusion; format: ADME, organism-based; conditions: in vivo, iv
Homo sapiens = assay: Clearance in human at 1 g administered as 3 hrs of infusion; format: ADME, organism-based; conditions: in vivo, iv
Klebsiella pneumoniae [11] = assay: Inhibition of Klebsiella pneumoniae KP1009 CTX-M-15 assessed as cefepime MIC at 4 ug/ml by broth microdilution method
[12] = molecular target: Carbapenem-hydrolyzing beta-lactamase KPC (Klebsiella oxytoca) (UniProt Q848S6); assay: Inhibition of Klebsiella oxytoca KX1017 KPC-2 assessed as biapenem MIC at 4 ug/ml by broth microdilution method
Klebsiella oxytoca [13] = assay: Inhibition of Klebsiella oxytoca KX1017 SHV-30 assessed as biapenem MIC at 4 ug/ml by broth microdilution method
[14] = molecular target: T1, Beta-lactamase SHV-1 (Klebsiella pneumoniae) (UniProt P0AD64); assay: Inhibition of Klebsiella pneumoniae KP1083 SHV-1 assessed as biapenem MIC at 4 ug/ml by broth microdilution method; outline: as §2
T1 sequence (whole entry): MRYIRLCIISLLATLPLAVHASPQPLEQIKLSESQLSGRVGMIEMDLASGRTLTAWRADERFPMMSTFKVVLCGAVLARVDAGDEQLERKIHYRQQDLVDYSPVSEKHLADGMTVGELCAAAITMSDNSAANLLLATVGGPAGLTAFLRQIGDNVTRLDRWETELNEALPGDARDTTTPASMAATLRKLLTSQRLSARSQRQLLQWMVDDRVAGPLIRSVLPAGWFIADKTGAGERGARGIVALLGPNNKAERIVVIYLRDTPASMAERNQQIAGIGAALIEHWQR

[15] = molecular target: Beta lactamase TEM-1 (Klebsiella pneumoniae) (UniProt Q7B899); assay: Inhibition of Klebsiella pneumoniae KP1083 TEM-1 assessed as biapenem MIC at 4 ug/ml by broth microdilution method; outline: as §2
Klebsiella pneumoniae [16] = assay: Inhibition of Klebsiella pneumoniae KP1087 CTX-M-15 assessed as ertapenem MIC at 4 ug/ml by broth microdilution method; outline: as §2
[17] = molecular target: Carbapenem-hydrolyzing beta-lactamase KPC (Klebsiella pneumoniae) (UniProt Q9F663); assay: Inhibition of Klebsiella pneumoniae KP1083 KPC-3 assessed as imipenem MIC at 4 ug/ml by broth microdilution method
[18] = molecular target: Carbapenem-hydrolyzing beta-lactamase KPC (Klebsiella oxytoca) (UniProt Q848S6); assay: Inhibition of Klebsiella oxytoca KX1017 KPC-2 assessed as ertapenem MIC at 4 ug/ml by broth microdilution method
Klebsiella pneumoniae [19] = assay: Inhibition of Klebsiella pneumoniae KP1004 SHV-11 assessed as ertapenem MIC at 4 ug/ml by broth microdilution method; outline: as §2
Klebsiella pneumoniae [20] = assay: Inhibition of Klebsiella pneumoniae KP1088 SHV-11 assessed as ertapenem MIC at 4 ug/ml by broth microdilution method
Outline: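 CLSI broth microdilution (M07-A9, 2012) against the clinical K. pneumoniae isolate. Carbapenem MICs were read alone and with 9f held at a fixed 4 μg/mL.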

Klebsiella pneumoniae [21] = assay: Inhibition of Klebsiella pneumoniae KP1087 CTX-M-15 assessed as imipenem MIC at 4 ug/ml by broth microdilution method
Klebsiella pneumoniae [22] = assay: Inhibition of Klebsiella pneumoniae KP1087 SHV-11 assessed as imipenem MIC at 4 ug/ml by broth microdilution method; outline: as §1
[23] = molecular target: Beta lactamase TEM-1 (Klebsiella pneumoniae) (UniProt Q7B899); assay: Inhibition of Klebsiella pneumoniae KP1087 TEM-1 assessed as imipenem MIC at 4 ug/ml by broth microdilution method
Outline: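 Carbapenem MIC by CLSI broth microdilution (M07-A9), carbapenem titrated with inhibitor held at fixed 4 μg/mL, against clinical serine-carbapenemase-producing strain KP1087 (KPC-2, CTX-M-15, SHV-11, TEM-1; double porin mutant).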

Klebsiella oxytoca [24] = assay: Inhibition of Klebsiella oxytoca KX1017 OXA-2 assessed as imipenem MIC at 4 ug/ml by broth microdilution method
Klebsiella oxytoca [25] = assay: Inhibition of Klebsiella oxytoca KX1017 SHV-30 assessed as imipenem MIC at 4 ug/ml by broth microdilution method
[26] = Inhibition of Escherichia coli recombinant SHV-12 assessed as substrate nitrocefin degradation preincubated for 10 mins followed by substrate addition measured every 10 secs for 10 mins by spectrophotometric analysis
Outline: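 β-Lactamases purified from overexpressing recombinant E. coli. Enzyme preincubated with inhibitor at varying concentrations for 10 min at room temperature in 50 mM Na phosphate pH 7.0, 0.1 mg/mL BSA. Then 50 μM nitrocefin (final) added and cleavage read at 490 nm every 10 s for 10 min. Ki derived by the Waley method.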

Chain of Carbapenem-hydrolyzing beta-lactamase KPC (Klebsiella oxytoca) (Q848S6 whole entry): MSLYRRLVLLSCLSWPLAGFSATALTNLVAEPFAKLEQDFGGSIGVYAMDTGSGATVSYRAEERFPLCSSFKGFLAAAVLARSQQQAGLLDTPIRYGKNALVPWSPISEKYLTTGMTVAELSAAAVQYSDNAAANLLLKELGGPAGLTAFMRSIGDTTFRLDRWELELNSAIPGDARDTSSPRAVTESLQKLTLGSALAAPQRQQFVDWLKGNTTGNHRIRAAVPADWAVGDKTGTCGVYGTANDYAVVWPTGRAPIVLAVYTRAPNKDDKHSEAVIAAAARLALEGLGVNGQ
Chain of Beta lactamase TEM-1 (Klebsiella pneumoniae) (Q7B899 as listed by the source): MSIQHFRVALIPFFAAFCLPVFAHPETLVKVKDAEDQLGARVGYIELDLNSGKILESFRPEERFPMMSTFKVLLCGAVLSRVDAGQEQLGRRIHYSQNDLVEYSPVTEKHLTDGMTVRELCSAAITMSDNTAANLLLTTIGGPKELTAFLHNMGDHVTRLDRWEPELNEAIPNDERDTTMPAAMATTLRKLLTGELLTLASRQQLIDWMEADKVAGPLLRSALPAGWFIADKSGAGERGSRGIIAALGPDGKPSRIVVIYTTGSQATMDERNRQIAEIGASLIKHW
Chain of Beta-lactamase (Klebsiella pneumoniae) (Q93LQ9 as listed by the source): as the sequence (Q848S6 whole entry) above
Chain of Carbapenem-hydrolyzing beta-lactamase KPC (Klebsiella pneumoniae) (Q9F663 whole entry): as the sequence (Q848S6 whole entry) above

SMILES: O=C(O)C[C@@H]1CC[C@H](NC(=O)Cc2cccs2)B(O)O1 [VABORBACTAM]
- MIC (Klebsiella pneumoniae [1]): 0.25 µg/mL
- MIC (Klebsiella oxytoca [2]): < 0.06 µg/mL
- MIC (Klebsiella pneumoniae [3]): 1 µg/mL
- MIC (Klebsiella pneumoniae [4]): 1 µg/mL
- MIC [5]: 0.5 µg/mL
- IC50 (Dipeptidyl peptidase 2): > 1000 µM
- Cmax [6]: 735 µg/mL
- half-life [7]: 15.6 min
- deltalog10CFU (Klebsiella pneumoniae [8]): -2.19
- Activity (Mus musculus): Non-toxic
- Cmax [9]: 22 µg/mL
- AUC at 3 h [10]: 100000 ng·h/mL
- clearance (Homo sapiens): 12.8 L/h
- MIC (Klebsiella pneumoniae [11]): 2 µg/mL
- MIC [12]: < 0.06 µg/mL
- MIC (Klebsiella oxytoca [13]): < 0.06 µg/mL
- MIC [14]: < 0.06 µg/mL
- MIC [15]: < 0.06 µg/mL
- MIC (Klebsiella pneumoniae [16]): 2 µg/mL
- MIC [17]: 0.13 µg/mL
- MIC [18]: 0.25 µg/mL
- MIC (Klebsiella pneumoniae [19]): ≤ 0.06 µg/mL
- MIC (Klebsiella pneumoniae [20]): ≤ 0.06 µg/mL
- MIC (Klebsiella pneumoniae [21]): 0.25 µg/mL
- MIC (Klebsiella pneumoniae [22]): 0.25 µg/mL
- MIC [23]: 0.25 µg/mL
- MIC (Klebsiella oxytoca [24]): 0.13 µg/mL
- MIC (Klebsiella oxytoca [25]): 0.13 µg/mL
- Ki [26]: 0.029 µM
